Our source for the IC50 and inhibition values is ChEMBL document CHEMBL1150422, “Diarylmethyloxime and hydrazone derivatives with 5-indolyl moieties as potent inhibitors of tubulin polymerization” (Bioorg Med Chem, 2008).

A value given as a limit tells only on which side of the number the result lay.

One experiment relates to HT-29. The experiment is described as follows: Cytotoxicity against human HT29 cells after 72 hrs by XTT method. It counts as functional, cell-based. The conditions noted are these: HT-29, 72 h. The method, boiled down: (§1)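 Cells were seeded in exponential growth per well: HeLa 1.5 × 10³, HT-29 3 × 10³, A-549 5 × 10³, HL-60 3 × 10³. Adherent lines were left to attach for 24 h at 37 °C in 5% CO₂. Cells were exposed to a range of compound concentrations for 72 h. XTT/PMS reagent was then added for 4 h, and absorbance was read at 490 nm against a 655 nm reference. IC50 is the concentration giving 50% inhibition of proliferation.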
Background: Tetrazolium dyes change colour on reduction, which living cells bring about.

The next experiment has as its system HeLa. Description: Cytotoxicity against human HeLa cells after 72 hrs by XTT method. It counts as functional, cell-based.
The subject of another experiment is A549. Description: Cytotoxicity against human A549 cells after 72 hrs by XTT method. The class given is functional, cell-based. The conditions noted are these: A549, 72 h.
The test system of the next experiment is HL-60. The experiment is described as follows: Cytotoxicity against human HL60 cells after 72 hrs by XTT method. It counts as functional, cell-based. The conditions noted are these: HL-60, 72 h. Summed up:
as §1

The species entered for experiment [1] is Bos taurus. Description: Inhibition of calf brain tubulin polymerization at 20 uM after 20 mins. Summed up:
(§2)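 Microtubule protein (1.0 mg/mL) in 0.1 M MES, 1 mM EGTA, 1 mM MgCl₂, 1 mM β-ME, 1.5 mM GTP, pH 6.7 was preincubated with ligand for 30 min at 20 °C, then cooled on ice for 10 min. Assembly was triggered by moving from 4 °C to 37 °C. Inhibition was measured turbidimetrically at 450 nm after 20 min against a no-ligand control.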

Experiment [2] can be described thus: Inhibition of calf brain tubulin polymerization after 20 mins. Also on record: species or system Bos taurus. Summed up: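 Turbidity at 450 nm was followed using 1.0 mg/mL microtubule protein in 0.1 M MES, 1 mM EGTA, 1 mM MgCl₂, 1 mM β-ME, 1.5 mM GTP, pH 6.7, with a ligand-free control. Samples were preincubated for 30 min at 20 °C, iced for 10 min, and assembly was started by shifting from 4 °C to 37 °C. IC50 was read graphically at 20 min. At least two independent experiments used different protein preparations.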

The species named for experiment [3] is Bos taurus. The experiment is described as follows: Inhibition of calf brain tubulin polymerization at 30 uM after 20 mins. The method, boiled down:
as §2

For experiment [4], the species on record is Bos taurus. The experiment is described as follows: Inhibition of calf brain tubulin polymerization at 40 uM after 20 mins. Summed up:
as §2

One may read the IC50 as the midpoint of a concentration-inhibition curve. Lower therefore signals greater potency. The term inhibition denotes the share of the control response that was lost under treatment. Low readings indicate a response near the control, high ones a response far below the control. For `CCn1ccc2cc(C(OC(C)=O)c3cc(OC)c(OC)c(OC)c3)ccc21` (stereo unspecified), the IC50 with HT-29 is greater than 1000 nM; in the experiment with HeLa, greater than 1000 nM; in the experiment on A549, greater than 10000 nM; in the experiment on HL-60, greater than 10000 nM. For the same molecule, the inhibition in the experiment filed under Bos taurus [1] came out at 0%.
On to `CCn1ccc2cc(C(=O)c3cc(OC)c(OC)c(OC)c3)ccc21`, for which the IC50 worked out at 16 nM with HeLa, 140 nM in the experiment on A549, 34 nM with HL-60 and 5700 nM in experiment [2]. In addition, the inhibition in the experiment filed under Bos taurus [1] was determined as 95%.
With `COc1cc(/C(=N/O)c2ccc3c(ccn3C)c2)cc(OC)c1OC`, the IC50 was 330 nM with HT-29; 360 nM in the experiment on HeLa; greater than 10000 nM in the experiment on A549; 110 nM in the experiment with HL-60; 1800 nM in experiment [2]. The molecule further had an inhibition in the experiment listed under Bos taurus [3] of 82%.
With `COc1cc(C(OC(C)=O)c2ccc3c(ccn3C)c2)cc(OC)c1OC` (stereo unspecified), the IC50 in the experiment on HT-29 is 260 nM; in the experiment on HeLa, 6.4 nM; in the experiment with A549 it was greater than 10000 nM; in the experiment on HL-60, 240 nM. In addition, the inhibition in the experiment listed under Bos taurus [1] worked out at 41%.
Turning to `COc1cc(C(=O)c2ccc3c(ccn3C)c2)cc(OC)c1OC`, the IC50 in the experiment on HeLa came to 34 nM; in the experiment on A549, 120 nM; in experiment [2], 7900 nM. Further, the inhibition in the experiment filed under Bos taurus [4] stood at 98%.
Consider `COc1cc(/C(=N/OC(=O)OC(C)(C)C)c2ccc3c(ccn3C)c2)cc(OC)c1OC`, for which the IC50 was greater than 1000 nM with HT-29, greater than 1000 nM with HeLa, greater than 10000 nM in the experiment with A549 and greater than 1000 nM in the experiment with HL-60. The inhibition in the experiment filed under Bos taurus [1] worked out at 10%.
In the case of `CCn1ccc2cc(/C(=N\N)c3cc(OC)c(OC)c(OC)c3)ccc21`, the IC50 is greater than 1000 nM with HT-29, greater than 1000 nM in the experiment on HeLa, greater than 10000 nM with A549 and greater than 1000 nM in the experiment on HL-60. In the experiment listed under Bos taurus [3], the inhibition came to 7%.
In turn, `COc1cc(/C(=N\O)c2ccc3c(ccn3C)c2)cc(OC)c1OC` displayed an inhibition in the experiment filed under Bos taurus [1] of 23%.
`COc1ccc(C(=O)c2cc(OC)c(OC)c(OC)c2)cc1O` [PHENSTATIN]: the concentration for half-maximal inhibition (IC50) in the experiment on HT-29 was determined as 30 nM; with HeLa, 30 nM; in the experiment on A549, 300 nM; in the experiment on HL-60 it was 1800 nM; in experiment [2], 2500 nM. Also, the inhibition in the experiment filed under Bos taurus [1] is 97%.
Regarding `CCn1ccc2cc(/C(=N\OC(C)=O)c3cc(OC)c(OC)c(OC)c3)ccc21`, the IC50 in the experiment on HT-29 was greater than 1000 nM; in the experiment on HeLa it was greater than 1000 nM; with A549, greater than 10000 nM; in the experiment with HL-60 it was greater than 1000 nM. The molecule also showed an inhibition in the experiment listed under Bos taurus [1] of 26%.
Regarding `COc1cc(C(O)c2ccc3c(ccn3C)c2)cc(OC)c1OC` (stereo unspecified), the half-maximal inhibitory concentration (IC50) with HT-29 is greater than 1000 nM; with HeLa, greater than 1000 nM; with A549, greater than 10000 nM; in the experiment on HL-60, greater than 10000 nM; in experiment [2], 18000 nM. The molecule also showed an inhibition in the experiment filed under Bos taurus [1] of 86%.
Regarding `COc1cc(/C(=N\OC(C)=O)c2ccc3c(ccn3C)c2)cc(OC)c1OC`, in the experiment with HL-60, the IC50 was greater than 10000 nM. Also, the inhibition in the experiment filed under Bos taurus [1] was found to be 41%.
With `COc1cc(/C(=N/NC(C)=O)c2ccc3c(ccn3C)c2)cc(OC)c1OC`, the IC50 with HeLa is 2300 nM; with A549, greater than 10000 nM; in the experiment with HL-60, greater than 1000 nM. In addition, the inhibition in the experiment filed under Bos taurus [3] was 14%.
Regarding `CCn1ccc2cc(/C(=N/OC(C)=O)c3cc(OC)c(OC)c(OC)c3)ccc21`, the IC50 was greater than 10000 nM in the experiment with HT-29, greater than 10000 nM in the experiment with HeLa, greater than 10000 nM in the experiment with A549 and greater than 1000 nM in the experiment on HL-60. The molecule further displayed an inhibition in the experiment filed under Bos taurus [1] of 54%.
`COc1cc(/C(=N/OC(C)=O)c2ccc3c(ccn3C)c2)cc(OC)c1OC` gave an IC50 in the experiment with HL-60 greater than 10000 nM. For the same molecule, the inhibition in the experiment filed under Bos taurus [1] amounted to 38%.
On to `COc1ccc(/C=C\c2cc(OC)c(OC)c(OC)c2)cc1O` [COMBRETASTATIN A4], for which the IC50 in the experiment with HT-29 turned out to be 2 nM; in experiment [2], 3000 nM.
Consider `CN/N=C(/c1cc(OC)c(OC)c(OC)c1)c1ccc2c(ccn2C)c1`, for which the half-maximal inhibitory concentration (IC50) in the experiment on HT-29, in the experiment with HeLa, with A549 and with HL-60 was greater than 1000 nM each time. The inhibition in the experiment listed under Bos taurus [1] stood at 20%.
Take `COc1cc(/C(=N/N)c2ccc3c(ccn3C)c2)cc(OC)c1OC`: the IC50 with HL-60 is greater than 10000 nM. Moreover, the inhibition in the experiment listed under Bos taurus [3] was determined as 35%.
Consider `CCn1ccc2cc(C(O)c3cc(OC)c(OC)c(OC)c3)ccc21` (stereo unspecified), for which the IC50 in the experiment with HT-29 was greater than 1000 nM; with HeLa, greater than 1000 nM; in the experiment with A549, greater than 10000 nM; with HL-60, greater than 10000 nM. Also, the inhibition in the experiment filed under Bos taurus [1] stood at 42%.
As for `CCn1ccc2cc(/C(=N\O)c3cc(OC)c(OC)c(OC)c3)ccc21`, the IC50 in the experiment with HT-29 was greater than 1000 nM; in the experiment on HeLa it was greater than 1000 nM; with A549, greater than 10000 nM; in the experiment with HL-60 it was greater than 1000 nM; in experiment [2] it was 5900 nM. The inhibition in the experiment filed under Bos taurus [1] turned out to be 87%.
Consider `COc1cc(/C(=N\OC(=O)OC(C)(C)C)c2ccc3c(ccn3C)c2)cc(OC)c1OC`, for which the 50% inhibitory concentration (IC50) in the experiment on HT-29, with HeLa, in the experiment with A549 and in the experiment with HL-60 was greater than 1000 nM in each case. The molecule further gave an inhibition in the experiment listed under Bos taurus [1] of 17%.
